Screening results as filed in PubChem BioAssay.
IMP-1 inh = inhibitors of Pseudomonas aeruginosa IMP-1 metallo-beta-lactamase; purified IMP-1, nitrocefin hydrolysis, epi-absorbance fluorescence; inhibition, % at 5.6 µM; 290,000 compounds, 0.45% hits;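 active means inhibition above the mean plus 3 SD of all compounds in the same screening run, cut at about 4.5% in these data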
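System: purified IMP-1 / Input: IMP-1 dispensed at 0.2 nM / Medium: 50 mM HEPES pH 7.1, 50 µM ZnSO4, 0.05% Brij 35 / Timing: 15 min enzyme–compound preincubation, then 25 min nitrocefin reaction, 25 °C / Technique: plate fluorescence quenching by hydrolysis product, ex 480/em 530 nm / Repeats: singlicate testing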
eIF4H inh = inhibitors of RNA binding by human eIF4H. Q15056. eIF4H fluorescence polarization binding assay. inhibition, % at 35 µM. 290,000 compounds, 0.94% hits. AID 2012;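 further: calls also rest on retests at 20 µM and on dose response follow-up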
PABP1 MLLE inh = inhibitors of microRNA-mediated deadenylation, human PABP1 MLLE binding | inhibition, % at 20 µM | 360,000 compounds, 0.36% hits | GST-MLLE / FITC-PAM2 fluorescence polarization | P11940 | AID 588489; in the data active means inhibition above about 35%, passing the limit was not always enough
Target sequence (P11940 whole entry, looked up): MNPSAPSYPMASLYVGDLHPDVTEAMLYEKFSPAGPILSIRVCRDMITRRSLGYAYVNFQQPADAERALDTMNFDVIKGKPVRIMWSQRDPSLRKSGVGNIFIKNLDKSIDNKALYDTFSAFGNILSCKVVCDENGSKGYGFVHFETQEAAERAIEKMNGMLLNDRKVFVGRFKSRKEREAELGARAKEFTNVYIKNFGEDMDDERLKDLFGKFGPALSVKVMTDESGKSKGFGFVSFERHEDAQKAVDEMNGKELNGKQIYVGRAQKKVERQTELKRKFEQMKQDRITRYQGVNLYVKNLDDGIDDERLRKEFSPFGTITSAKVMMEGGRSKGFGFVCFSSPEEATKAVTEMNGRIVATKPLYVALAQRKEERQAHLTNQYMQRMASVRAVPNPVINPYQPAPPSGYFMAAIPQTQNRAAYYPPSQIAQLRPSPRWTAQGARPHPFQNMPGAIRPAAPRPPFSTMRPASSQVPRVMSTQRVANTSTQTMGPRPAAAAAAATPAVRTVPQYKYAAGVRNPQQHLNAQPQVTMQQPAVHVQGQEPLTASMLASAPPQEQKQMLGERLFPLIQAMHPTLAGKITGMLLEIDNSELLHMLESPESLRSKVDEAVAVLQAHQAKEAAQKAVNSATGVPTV
PABP polyA inh = PABP-poly(A) binding inhibition; P11940; PABP-poly(A) RNA binding, fluorescence polarization; calls only at 35 µM; 290,000 compounds, 1% hits; AID 2014;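 further: calls also rest on retests at 20 µM and on dose response follow-up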
VIM-2 inhibitor = inhibitors of Pseudomonas aeruginosa VIM-2 metallo-beta-lactamase | inhibition, % at 5.6 µM | AID 1527 | 290,000 compounds, 0.89% hits | purified VIM-2, nitrocefin hydrolysis, epi-absorbance fluorescence;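 active means inhibition above the mean of all tested compounds plus 3 SD, cutoff set per screening run, cut at about 7.5% in these data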;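 further: red hydrolysis product quenches plate fluorescence so inhibitors raise well fluorescence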
Numbers stand for hits; . = inactive; ? = inconclusive; / = not tested or not shown; + = active, no number; ! = not active in a repeat. Most compounds without a hit are left out; they make up all but 2.2% or so of the library. Unless noted, how the calls were made is not given here.

SMILES	IMP-1 inh	eIF4H inh	PABP1 MLLE inh	PABP polyA inh	VIM-2 inhibitor
COc1cc([N+](=O)[O-])ccc1-c1ccc(/C=N/NC(=O)OC(C)(C)C)o1	.	.	.	.	.
O=C(COC(=O)c1cc2c(s1)CCC2)Nc1ccc(F)cc1	.	97	.	+	.
O=S(=O)(c1cccc(Cl)c1)N1CN(CC2CCCO2)c2nc3ccccc3nc21 (stereo not drawn)	.	/	.	/	.
O=C(Cn1cnc2c(OCc3ccccc3)ncnc21)N[C@H](CO)Cc1cc2ccccc2[nH]1	/	/	.	/	/
C=C(C)C(=O)Nc1ccc2c(c1)OCCOCCOCCO2	.	90	.	+	.
Cc1cc(O)ccc1NC(=S)NC(=O)c1cncc(Br)c1	.	.	44	.	.
CC(=O)NC(Cc1ccccc1)C(=O)OCC(=O)c1ccc(F)cc1 (stereo not drawn)	.	.	.	.	.
CC(=O)NC(c1ccc(F)c(F)c1)c1nc(-c2ccncc2)cs1 (stereo not drawn)	/	/	.	/	/
CCOc1ccc(CCNC(=O)C2CC(C)=CCC2C(=O)O)cc1OCC (stereo not drawn)	38	.	.	.	.
COC(=O)Nc1nnc(-c2ccncc2)s1	.	.	36	.	.
O=C1/C(=C/c2ccco2)N=C(N2CCCCC2)N1c1ccccc1	.	87.8	.	+	.
COc1ccc(/C=C/C(=O)c2ccccn2)cc1	.	.	.	.	9.6
Cc1ccc2[nH]c(=O)c3cc(C(=O)NCCN4CCN(C)CC4)sc3c2c1	.	.	.	.	12
CCC1(CC)C(=O)NC(=O)NC1=S	/	/	.	/	/
COC(=O)c1cc(-c2cccc(OC)c2)c2c(=O)[nH]c(=O)n(C)c2n1	.	.	.	.	.
COC(=O)c1sc(NC(=O)/C=C/c2ccccc2Cl)nc1C	.	.	.	.	.
O=C(CSc1nc(O)c(Cc2ccccc2)c(=O)[nH]1)c1ccccc1	.	.	41	.	.
CCC(=O)Nc1ccc(C(=O)Nc2cccnc2)cc1	.	52	.	+	.
O=C(O)CC(SCC(=O)Nc1ccccc1)C(=O)O (stereo not drawn)	.	.	.	.	.
CC(C)c1cccc(-c2csc(C(C)(O)c3ccc(F)c(F)c3)n2)c1 (stereo not drawn)	/	/	.	/	/
CC(C)Cn1c(-c2csc(C(C)C)c2)n[nH]c1=S	.	.	.	.	.
Cc1ccc2occ(/C=N/NC(=O)c3ccccc3Br)c(=O)c2c1	5.2	.	.	.	.
CCCCCN1C=CC(=C2C(=O)c3ccccc3C2=O)C=C1	.	88	.	+	.
O=C(CN1C(=O)C(=O)N(C2CCCC2)C1=O)Nc1cc(Cl)ccc1[N+](=O)[O-]	/	/	.	/	/
Cc1cc2ccccn2c1C(=O)c1nc(NCc2ccccc2)ncc1Cl	.	.	.	.	.
SMILES	IMP-1 inh	eIF4H inh	PABP1 MLLE inh	PABP polyA inh	VIM-2 inhibitor
CCCNC(=O)/C(C#N)=C1\N=C(NC(=O)c2cccs2)c2ccccc21	.	.	.	.	.
CCCCn1c(N)c(N(CC(C)C)C(=O)c2ccc(F)c(S(=O)(=O)N3CCOCC3)c2)c(=O)[nH]c1=O	/	/	.	/	/
C=CCOCCN1C(=O)C2C(c3ccccc3)C=CC(c3ccccc3)C2C1=O (stereo not drawn)	15.1	.	.	.	.
COc1ccc2cc(/C=C/C(=O)c3ccco3)c(Cl)nc2c1	.	.	/	.	.
CCN(CC)CCn1nc(C)nc1-c1ccccc1O	.	.	.	.	.
CC(C)Oc1ccc(CN=C(N)N=C(N)N)cc1Cl	.	+	.	+	.
Cc1c(CCC(=O)O)c(=O)oc2c(C)c3occ(-c4ccc(Cl)cc4)c3cc12	5.3	.	.	.	.
CCOC(=O)c1c(C)[nH]c(C(=O)CC(=O)OC)c1C	.	.	.	.	.
CCSc1ncc(Cl)c(C(=O)Nc2ccc(S(N)(=O)=O)cc2)n1	.	.	.	.	8.6
Cc1onc(-c2c(F)cccc2Cl)c1C(=O)OCC(=O)c1c[nH]c2ccccc12	.	.	.	.	.
CC(=O)Nc1sc(N/N=C/c2ccccc2)nc1-c1ccc(C)cc1	.	.	.	.	.
COCCOC(=O)C1=C(C)NC(=O)NC1c1cccc2ccccc12 (stereo not drawn)	.	.	.	.	.
COc1ccc(CN=C(N)N=C(N)N)cc1Cl	.	.	.	.	.
O=C(CN1C(=O)S/C(=C\c2ccc(Cl)cc2)C1=O)NC1C=CS(=O)(=O)C1 (stereo not drawn)	.	.	.	.	.
COc1ccc(C2=CC3=C(Br)C(=O)C(C)(OC(=O)c4ccc(Cl)nc4)C(=O)C3=CO2)cc1 (stereo not drawn)	/	.	/	+	/
Cc1ccc(OCC(=O)NNC(=O)c2ccc(-n3cncn3)c([N+](=O)[O-])c2)cc1	/	/	.	/	/
COc1ccc(C(=O)N=c2c(C#N)cc3c(=O)n4cccc(C)c4nc3n2Cc2ccco2)cc1	.	.	/	.	.
Cc1cc(N/N=C/c2ccc(O)cc2)c2cccc(C)c2n1	.	.	.	.	12
COc1ccc(C2C(C(=O)c3cccs3)=C(O)C(=O)N2c2nncs2)cc1 (stereo not drawn)	.	?	.	?	.
CCOC(=O)c1cc(-c2ccc(OC)cc2)nc2c1c(C)nn2CCC(N)=S	.	.	35	.	.
COc1ccc(-c2cc(=O)c3c(O)c(OC)c(O)cc3o2)cc1	.	.	.	.	.
CC(Oc1ccc2c3c(c(=O)oc2c1)CCC3)C(=O)NCc1cccnc1 (stereo not drawn)	.	.	.	.	9.6
C/C(CC(=O)NC12CC3CC(CC(C3)C1)C2)=N\NC(=O)c1ccc(F)cc1	.	.	.	.	.
N#Cc1c(SCC(=O)Nc2nc3ccccc3s2)sc2c(O)cc(=O)[nH]c12	/	/	.	/	/
O=C(CNCc1ccccn1)Nc1cc(S(=O)(=O)N2CCCCC2)ccc1Cl	.	.	.	.	.
SMILES	IMP-1 inh	eIF4H inh	PABP1 MLLE inh	PABP polyA inh	VIM-2 inhibitor
CCn1c(SCC(=O)N/N=C/c2c[nH]c3ccccc23)nnc1-c1ccc(Cl)cc1	.	+	.	.	.
COc1ccccc1N1C(=O)C(Cl)=C(Nc2ccccc2O)C1=O	.	.	.	.	.
O=C(Nc1nc2ccsc2c(=O)s1)c1ccco1	.	64	.	.	.
O=C(Nc1nnc(C2CC2)s1)C1CCCO1 (stereo not drawn)	.	0.7	.	.	.
CN(C(=O)C1CCCC1)C1CCS(=O)(=O)C1 (stereo not drawn)	/	/	.	/	/
Cc1ccccc1NC(=O)CSc1nnc(C)c(=O)[nH]1	.	.	43	.	.
CC(=O)OC1CSC2c3ccccc3C(=O)N2Cc2sccc21 (stereo not drawn)	.	.	.	.	.
CN1C(=O)C2(c3ccccc31)C1CCCC=C1C(C#N)=C(N)C2(C#N)C#N (stereo not drawn)	.	44	.	+	.
COc1cc2cc(CN(Cc3nnnn3Cc3ccccc3)CC3CCCO3)c(=O)[nH]c2cc1OC (stereo not drawn)	.	54	.	+	.
CCOc1cc(/C=N/Nc2nc(-c3cccc(S(=O)(=O)N4CCCC4)c3)cs2)ccc1O	.	.	.	.	.
O=C(Nc1ccc(-c2nc3ccccc3[nH]2)cc1)c1ccc2c(c1)OCO2	28	.	.	.	.
Cc1nc(NS(=O)(=O)c2ccccc2)sc1NC(=O)OC(C)C	.	.	39	.	.
Cc1cccn2c(=O)c3cc(C(=O)NC4CCCCCC4)sc3nc12	.	.	.	.	.
Cc1ccccc1-n1nnnc1SCC(=O)N(C)C1CCS(=O)(=O)C1 (stereo not drawn)	.	.	.	.	.
Cc1c(OC(C)C(=O)NC(Cc2c[nH]c3ccc(O)cc23)C(=O)O)ccc2c1oc(=O)c1ccccc12 (stereo not drawn)	.	81	.	+	.
CC1CCN(C(=O)Cn2c(=O)n(CCCC(=O)NCc3ccco3)c(=O)c3sccc32)CC1	.	.	.	.	.
